Experimental data taken from ChEMBL document CHEMBL5724801, “EUbOPEN Chemogenomics Library - Multiplex” (2024).
Several values for one entry are separate records, joined by “and”; a condition that tells them apart may be missing. Equal values may be shown once.

Test system: U2OS
Assay: Multiplex assay against U2OS
Assay type: toxicity, cell-based
Conditions: human
In short: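 Live cells were stained at seeding with Hoechst33342, BioTracker Green Microtubule Cytoskeleton Dye, MitoTracker Red and Annexin V Alexa Fluor 680, then imaged on a CQ1 microscope at 37°C and 5% CO2 after compound addition. CellPathfinder machine-learning gating split cells into Hoechst high-intensity objects or normal cells. Normal cells were split into healthy, pyknosed or fragmented nuclei, and pyknosed cells into mitotic or apoptotic. Tubulin, mitochondrial-mass and membrane-permeability phenotypes are per cents of healthy-nucleus cells.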

[1] = 12 h, 1 µM, compound concentration 1 uM
[2] = 12 h, 10 µM, compound concentration 10 uM
[3] = 24 h, 1 µM, compound concentration 1 uM
[4] = 24 h, 10 µM, compound concentration 10 uM
[5] = 48 h, 1 µM, compound concentration 1 uM
[6] = 48 h, 10 µM, compound concentration 10 uM

For `O=C(CCCc1ccccc1)Nc1nc2ccccc2c(=O)s1`, the “Population Apoptotic (%)” value [1] was 92% and 55%, the “Population Fragmented Nuclei (%)” value [1] was 26% and 17% and the “Population Healthy Nuclei (%)” value [1] was 64% and 74%. For the same compound, the “Population Hoechst High Intensity Objects (%)” value [1] was 2% and 0%, the “Population Membrane Permeable-Phenotype (%)” value [1] was 4% and 7% and the “Population Mitochondria Different-Phenotype (%)” value [1] was 2% and 3%. For the same compound, the “Population Normal (%)” value [1] was 97% and 100%, the “Population Pyknosed Nuclei (%)” value [1] was 9% and 7% and the “Population Tubulin-Different-Phenotype (%)” value [1] was 1% and 2%. For the same compound, the “Total Cell Count” value [1] was 274 and 113, the “Population Apoptotic (%)” value [2] was 72% and 100% and the “Population Fragmented Nuclei (%)” value [2] was 31% and 20%. The “Population Healthy Nuclei (%)” value [2] was 58% and 67%, the “Population Hoechst High Intensity Objects (%)” value [2] was 2% and 4% and the “Population Membrane Permeable-Phenotype (%)” value [2] was 2% and 7%. For the same compound, the “Population Mitochondria Different-Phenotype (%)” value [2] was 0% and 6%, the “Population Normal (%)” value [2] was 97% and 95% and the “Population Pyknosed Nuclei (%)” value [2] was 9% and 11%. For the same compound, the “Population Tubulin-Different-Phenotype (%)” value [2] was 1% and 6%, the “Total Cell Count” value [2] was 270 and 101 and the “Population Apoptotic (%)” value [3] was 79% and 84%. For the same compound, the “Population Fragmented Nuclei (%)” value [3] was 22% and 17%, the “Population Healthy Nuclei (%)” value [3] was 68% and 73% and the “Population Hoechst High Intensity Objects (%)” value [3] was 1% and 0%. For the same compound, the “Population Membrane Permeable-Phenotype (%)” value [3] was 4% and 8%, the “Population Mitochondria Different-Phenotype (%)” value [3] was 2% and the “Population Mitotic Cells (%)” value [3] was 20% and 15%. For the same compound, the “Population Normal (%)” value [3] was 98% and 100%, the “Population Pyknosed Nuclei (%)” value [3] was 9% and the “Population Tubulin-Different-Phenotype (%)” value [3] was 2% and 3%. The “Total Cell Count” value [3] was 325 and 141, the “Population Apoptotic (%)” value [4] was 86% and 100% and the “Population Fragmented Nuclei (%)” value [4] was 25% and 19%. For the same compound, the “Population Healthy Nuclei (%)” value [4] was 65% and 71%, the “Population Hoechst High Intensity Objects (%)” value [4] was 2% and 1% and the “Population Membrane Permeable-Phenotype (%)” value [4] was 5% and 8%. The “Population Mitochondria Different-Phenotype (%)” value [4] was 1% and 2%, the “Population Mitotic Cells (%)” value [4] was 13% and 0% and the “Population Normal (%)” value [4] was 97% and 98%. The “Population Pyknosed Nuclei (%)” value [4] was 9%, the “Population Tubulin-Different-Phenotype (%)” value [4] was 4% and 3% and the “Total Cell Count” value [4] was 319 and 124. For the same compound, the “Population Apoptotic (%)” value [5] was 91% and 87%, the “Population Fragmented Nuclei (%)” value [5] was 13% and 19% and the “Population Healthy Nuclei (%)” value [5] was 76% and 71%. For the same compound, the “Population Hoechst High Intensity Objects (%)” value [5] was 7% and 5%, the “Population Membrane Permeable-Phenotype (%)” value [5] was 3% and the “Population Mitochondria Different-Phenotype (%)” value [5] was 2% and 3%. For the same compound, the “Population Mitotic Cells (%)” value [5] was 8% and 12%, the “Population Normal (%)” value [5] was 92% and 94% and the “Population Pyknosed Nuclei (%)” value [5] was 9% and 8%. The “Population Tubulin-Different-Phenotype (%)” value [5] was 1% and 6%, the “Total Cell Count” value [5] was 394 and 192 and the “Population Apoptotic (%)” value [6] was 91% and 95%. For the same compound, the “Population Fragmented Nuclei (%)” value [6] was 20% and 15%, the “Population Healthy Nuclei (%)” value [6] was 70% and 72% and the “Population Hoechst High Intensity Objects (%)” value [6] was 2% and 0%. For the same compound, the “Population Membrane Permeable-Phenotype (%)” value [6] was 5% and 9%, the “Population Mitochondria Different-Phenotype (%)” value [6] was 0% and 3% and the “Population Mitotic Cells (%)” value [6] was 8% and 4%. For the same compound, the “Population Normal (%)” value [6] was 97% and 99%, the “Population Pyknosed Nuclei (%)” value [6] was 8% and 12% and the “Population Tubulin-Different-Phenotype (%)” value [6] was 3% and 5%. For the same compound, the “Total Cell Count” value [6] was 427 and 175.
In the case of `CN(C)CCCc1cc(C(=O)Nc2ccc(-c3ccncc3)cc2)ccc1O.Cl.Cl`, the “Population Apoptotic (%)” value [1] is reported as 89% and 100%, the “Population Fragmented Nuclei (%)” value [1] is reported as 29% and 10% and the “Population Healthy Nuclei (%)” value [1] is reported as 60% and 75%. For the same compound, the “Population Hoechst High Intensity Objects (%)” value [1] was 2% and 0%, the “Population Membrane Permeable-Phenotype (%)” value [1] was 6% and 2% and the “Population Mitochondria Different-Phenotype (%)” value [1] was 0% and 1%. The “Population Mitotic Cells (%)” value [1] was 10% and 0%, the “Population Normal (%)” value [1] was 97% and 99% and the “Population Pyknosed Nuclei (%)” value [1] was 9% and 13%. The “Population Tubulin-Different-Phenotype (%)” value [1] was 3% and 0%, the “Total Cell Count” value [1] was 199 and 124 and the “Population Apoptotic (%)” value [2] was 77% and 42%. The “Population Fragmented Nuclei (%)” value [2] was 28% and 24%, the “Population Healthy Nuclei (%)” value [2] was 62% and 63% and the “Population Hoechst High Intensity Objects (%)” value [2] was 4% and 1%. The “Population Membrane Permeable-Phenotype (%)” value [2] was 7% and 4%, the “Population Mitochondria Different-Phenotype (%)” value [2] was 1% and 8% and the “Population Mitotic Cells (%)” value [2] was 22% and 57%. The “Population Normal (%)” value [2] was 95% and 98%, the “Population Pyknosed Nuclei (%)” value [2] was 9% and 12% and the “Population Tubulin-Different-Phenotype (%)” value [2] was 2%. The “Total Cell Count” value [2] was 237 and 113, the “Population Apoptotic (%)” value [3] was 100% and 94% and the “Population Fragmented Nuclei (%)” value [3] was 28% and 11%. For the same compound, the “Population Healthy Nuclei (%)” value [3] was 65% and 77%, the “Population Hoechst High Intensity Objects (%)” value [3] was 2% and 4% and the “Population Membrane Permeable-Phenotype (%)” value [3] was 5% and 7%. For the same compound, the “Population Mitochondria Different-Phenotype (%)” value [3] was 2% and 5%, the “Population Mitotic Cells (%)” value [3] was 0% and 5% and the “Population Normal (%)” value [3] was 97% and 95%. The “Population Pyknosed Nuclei (%)” value [3] was 6% and 11%, the “Population Tubulin-Different-Phenotype (%)” value [3] was 3% and 5% and the “Total Cell Count” value [3] was 247 and 178. The “Population Apoptotic (%)” value [4] was 72% and 66%, the “Population Fragmented Nuclei (%)” value [4] was 28% and 21% and the “Population Healthy Nuclei (%)” value [4] was 58% and 63%. The “Population Hoechst High Intensity Objects (%)” value [4] was 4% and 0%, the “Population Membrane Permeable-Phenotype (%)” value [4] was 6% and 4% and the “Population Mitochondria Different-Phenotype (%)” value [4] was 3% and 8%. The “Population Mitotic Cells (%)” value [4] was 27% and 33%, the “Population Normal (%)” value [4] was 95% and 100% and the “Population Pyknosed Nuclei (%)” value [4] was 13% and 15%. The “Population Tubulin-Different-Phenotype (%)” value [4] was 1% and 2%, the “Total Cell Count” value [4] was 257 and 118 and the “Population Apoptotic (%)” value [5] was 88% and 93%. For the same compound, the “Population Fragmented Nuclei (%)” value [5] was 25% and 15%, the “Population Healthy Nuclei (%)” value [5] was 69% and 71% and the “Population Hoechst High Intensity Objects (%)” value [5] was 3%. The “Population Membrane Permeable-Phenotype (%)” value [5] was 5% and 7%, the “Population Mitochondria Different-Phenotype (%)” value [5] was 3% and the “Population Mitotic Cells (%)” value [5] was 11% and 6%. The “Population Normal (%)” value [5] was 96%, the “Population Pyknosed Nuclei (%)” value [5] was 5% and 13% and the “Population Tubulin-Different-Phenotype (%)” value [5] was 3% and 4%. The “Total Cell Count” value [5] was 338 and 259, the “Population Apoptotic (%)” value [6] was 74% and 68% and the “Population Fragmented Nuclei (%)” value [6] was 25% and 20%. The “Population Healthy Nuclei (%)” value [6] was 61% and 63%, the “Population Hoechst High Intensity Objects (%)” value [6] was 5% and 4% and the “Population Membrane Permeable-Phenotype (%)” value [6] was 5% and 13%. For the same compound, the “Population Mitochondria Different-Phenotype (%)” value [6] was 3% and 8%, the “Population Mitotic Cells (%)” value [6] was 25% and 32% and the “Population Normal (%)” value [6] was 94% and 95%. The “Population Pyknosed Nuclei (%)” value [6] was 12% and 16%, the “Population Tubulin-Different-Phenotype (%)” value [6] was 5% and 9% and the “Total Cell Count” value [6] was 352 and 160.
